Converted amounts (≈) assume the structure as drawn. The source made the active and inactive calls. No cut-off for these calls is given here.
Assays:
Type in all cases: functional
Candida albicans [1] = assay: Fungicidal activity against Candida albicans ATCC 10231 after 18 to 24 hrs; conditions: read-out: MFC99.9
Method in brief: (§1)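 After the liquid dilution MIC tubes, 0.1 mL from each tube spread on agar plates. Colonies counted after 18–24 h incubation at 35 °C. MBC taken as the lowest drug concentration killing 99.9% of the inoculum.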

Candida albicans [2] = assay: Antifungal activity against Candida albicans ATCC 10231 assessed as growth inhibition after 24 hrs by liquid dilution method; conditions: ATCC 10231, 24 h
Method in brief: (§2)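 Liquid (tube) dilution. Compounds and positive controls in DMSO at 11 concentrations from 0.98 upward. Each tube held 1 mL compound solution plus bacterial or fungal inoculum and sterile water. Incubated 24 h, then checked for turbidity; MIC is the lowest concentration without growth. Chlorothalonil, norfloxacin and fluconazole as standards.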

Escherichia coli [3] = assay: Antibacterial activity against Escherichia coli ATCC 8099 assessed as growth inhibition at 1000 ug/mL after 24 hrs by disk diffusion assay; conditions: ATCC 8099, 24 h, read-out: DIZ
Method in brief: (§3)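 Disk diffusion on nutrient agar, inoculum spread evenly. Disks of 6 mm Whatman No. 1 paper, dry-heat sterilized at 121 °C for 1 h, soaked in test compound at 1000 (micro)g/mL. Norfloxacin and chlorothalonil disks as positive controls, DMSO disks as negative control. Plates incubated 24 h at 37 °C. Inhibition zone diameter measured in mm.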

Bacillus cereus [4] = assay: Antibacterial activity against Bacillus cereus ATCC 14579 assessed as growth inhibition after 24 hrs by liquid dilution method; conditions: ATCC 14579, 24 h; method in brief: as §2
Bacillus cereus [5] = assay: Bactericidal activity against Bacillus cereus ATCC 14579 after 18 to 24 hrs; conditions: read-out: MBC99.9; method in brief: as §1
Staphylococcus aureus [6] = assay: Antibacterial activity against Staphylococcus aureus ATCC 6538 assessed as growth inhibition after 24 hrs by liquid dilution method; conditions: ATCC 6538, 24 h; method in brief: as §2
Bacillus cereus [7] = assay: Antibacterial activity against Bacillus cereus ATCC 14579 assessed as growth inhibition at 1000 ug/mL after 24 hrs by disk diffusion assay; conditions: ATCC 14579, 24 h, read-out: DIZ; method in brief: as §3
Staphylococcus aureus [8] = assay: Antibacterial activity against Staphylococcus aureus ATCC 6538 assessed as growth inhibition at 1000 ug/mL after 24 hrs by disk diffusion assay; conditions: ATCC 6538, 24 h, read-out: DIZ; method in brief: as §3
Staphylococcus aureus [9] = assay: Bactericidal activity against Staphylococcus aureus ATCC 6538 after 18 to 24 hrs; conditions: read-out: MBC99.9; method in brief: as §1
Candida albicans [10] = assay: Antifungal activity against Candida albicans ATCC 10231 assessed as growth inhibition at 1000 ug/mL after 24 hrs by disk diffusion assay; conditions: for zone of inhibition at 1000 µg/mL: ATCC 10231, 24 h, read-out: DIZ; method in brief: as §3
Pseudomonas aeruginosa [11] = assay: Antibacterial activity against Pseudomonas aeruginosa ATCC 15442 assessed as growth inhibition at 1000 ug/mL after 24 hrs by disk diffusion assay; conditions: ATCC 15442, 24 h, read-out: DIZ; method in brief: as §3
Pseudomonas aeruginosa [12] = assay: Antibacterial activity against Pseudomonas aeruginosa ATCC 15442 assessed as growth inhibition after 24 hrs by liquid dilution method; method in brief: as §2
Escherichia coli [13] = assay: Antibacterial activity against Escherichia coli ATCC 8099 assessed as growth inhibition after 24 hrs by liquid dilution method; conditions: ATCC 8099, 24 h; method in brief: as §2

| Structure (SMILES) | MFC (Candida albicans [1]) | MIC (Candida albicans [2]) | zone of inhibition at 1000 µg/mL (Escherichia coli [3]) | MIC (Bacillus cereus [4]) | MBC (Bacillus cereus [5]) | MIC (Staphylococcus aureus [6]) | zone of inhibition at 1000 µg/mL (Bacillus cereus [7]) | zone of inhibition at 1000 µg/mL (Staphylococcus aureus [8]) | MBC (Staphylococcus aureus [9]) | diameter of the inhibition zone (DIZ) (Candida albicans [10]) | zone of inhibition at 1000 µg/mL (Pseudomonas aeruginosa [11]) | MIC (Pseudomonas aeruginosa [12]; ATCC 15442, 24 h) | MIC (Escherichia coli [13]) | zone of inhibition at 1000 µg/mL (Candida albicans [10]) | MIC (Pseudomonas aeruginosa [12]) |
| --- | --- | --- | --- | --- | --- | --- | --- | --- | --- | --- | --- | --- | --- | --- | --- |
| N#Cc1c(Cl)c(Cl)c(Nc2ccc(N3CCCCC3)c3c(=O)[nH]cnc23)c(C#N)c1Cl | 41.7 µg/mL (≈ 88 µM) | 2.6 µg/mL (≈ 5.49 µM) | 9 mm | 0.5 µg/mL (≈ 1.06 µM) | 6.5 µg/mL (≈ 13.7 µM) | 0.7 µg/mL (≈ 1.48 µM) | 15 mm | 9.7 mm | 4.6 µg/mL (≈ 9.71 µM) | inactive | 8.7 mm | 1.3 µg/mL (≈ 2.74 µM) | 1 µg/mL (≈ 2.11 µM) |  |  |
| N#Cc1c(Cl)c(Cl)c(Cl)c(C#N)c1Cl [CHLOROTHALONIL] | 7.8 µg/mL (≈ 29.3 µM) | 0.7 µg/mL (≈ 2.63 µM) | 18.5 mm | 0.7 µg/mL (≈ 2.63 µM) | 1.7 µg/mL (≈ 6.39 µM) | 1.3 µg/mL (≈ 4.89 µM) | 15.5 mm | 14 mm | 2 µg/mL (≈ 7.52 µM) |  | 15.8 mm | 1.7 µg/mL (≈ 6.39 µM) | 0.5 µg/mL (≈ 1.88 µM) | 17 mm |  |
| N#Cc1c(Cl)c(Cl)c(Nc2ccc(Nc3ccc(F)cc3)c3c(=O)[nH]cnc23)c(C#N)c1Cl | 52.1 µg/mL (≈ 104 µM) | 1.7 µg/mL (≈ 3.4 µM) | 9 mm | 0.7 µg/mL (≈ 1.4 µM) | 6.5 µg/mL (≈ 13 µM) | 0.8 µg/mL (≈ 1.6 µM) | 18 mm | 11.5 mm | 6.5 µg/mL (≈ 13 µM) |  | 11 mm | 1.7 µg/mL (≈ 3.4 µM) | 6.5 µg/mL (≈ 13 µM) | 10.5 mm |  |
| Cc1cc(C)cc(Nc2ccc(Nc3c(Cl)c(Cl)c(C#N)c(Cl)c3C#N)c3nc[nH]c(=O)c23)c1 | 52.1 µg/mL (≈ 102 µM) | 5.2 µg/mL (≈ 10.2 µM) | 11.5 mm | 0.7 µg/mL (≈ 1.37 µM) | 31.3 µg/mL (≈ 61.4 µM) | 0.8 µg/mL (≈ 1.57 µM) | 10.3 mm | 10 mm | 31.3 µg/mL (≈ 61.4 µM) |  | 10 mm | 20.8 µg/mL (≈ 40.8 µM) | 7.8 µg/mL (≈ 15.3 µM) | 7 mm |  |
| CCn1cc(C(=O)O)c(=O)c2cc(F)c(N3CCNCC3)cc21 [NORFLOXACIN] |  |  | 20 mm | 0.6 µg/mL (≈ 1.88 µM) | 6.5 µg/mL (≈ 20.4 µM) | 1.2 µg/mL (≈ 3.76 µM) | 18.6 mm | 17 mm | 5.2 µg/mL (≈ 16.3 µM) |  | 16.8 mm | 0.7 µg/mL (≈ 2.19 µM) | 0.5 µg/mL (≈ 1.57 µM) | 21.8 mm |  |
| CN(C)c1ccc(Nc2c(Cl)c(Cl)c(C#N)c(Cl)c2C#N)c2nc[nH]c(=O)c12 | 7.8 µg/mL (≈ 18 µM) | 0.5 µg/mL (≈ 1.15 µM) | 19 mm | 0.8 µg/mL (≈ 1.84 µM) | 3.3 µg/mL (≈ 7.61 µM) | 3.3 µg/mL (≈ 7.61 µM) | 18 mm | 14.3 mm | 2.6 µg/mL (≈ 6 µM) |  | 15 mm | 2 µg/mL (≈ 4.61 µM) | 1.3 µg/mL (≈ 3 µM) | 15.5 mm |  |
| OC(Cn1cncn1)(Cn1cncn1)c1ccc(F)cc1F [FLUCONAZOLE] | 15.6 µg/mL (≈ 50.9 µM) | 2 µg/mL (≈ 6.53 µM) |  |  |  |  |  |  |  |  |  |  |  |  |  |
| Cc1cccc(Nc2ccc(Nc3c(Cl)c(Cl)c(C#N)c(Cl)c3C#N)c3nc[nH]c(=O)c23)c1 |  |  | 10.3 mm | 1 µg/mL (≈ 2.02 µM) |  | 5.2 µg/mL (≈ 10.5 µM) | 11 mm | 9.7 mm |  |  | 10 mm |  | 104 µg/mL (≈ 210 µM) | 10 mm | inactive |
| N#Cc1c(Cl)c(Cl)c(Nc2ccc(Nc3cccc(Cl)c3)c3c(=O)[nH]cnc23)c(C#N)c1Cl | 31.3 µg/mL (≈ 60.6 µM) | 1.7 µg/mL (≈ 3.29 µM) | 9 mm | 0.5 µg/mL (≈ 0.969 µM) | 41.7 µg/mL (≈ 80.8 µM) | 0.7 µg/mL (≈ 1.36 µM) | 9 mm | 8.5 mm | 31.3 µg/mL (≈ 60.6 µM) |  | 8.7 mm | 20.8 µg/mL (≈ 40.3 µM) | 7.8 µg/mL (≈ 15.1 µM) | 9 mm |  |
